Drawing on ChEMBL document CHEMBL5608193, “Discovery of bivalent small molecule degraders of cyclin-dependent kinase 7 (CDK7)” (Eur J Med Chem, 2024), this text covers Ki, IC50 and Activity for 19 compounds.

By Ki is commonly meant a dissociation constant, usually derived from enzyme kinetics or from competition with a known ligand. As a reminder, the IC50 is the concentration that inhibits the measured activity by half.

Calls of active or inactive are those of the source. No cut-off for these calls is given here.

Assay [1] addresses T1, CDK7/Cyclin H/MNAT1 (Homo sapiens, UniProt P50613). The assay is described as follows: Inhibition of recombinant GST-tagged CDK7/CycH/MAT1 (unknown origin) extracted from baculo-virus infected Sf9 insect cells assessed as inhibition constant using ATP containing 32P measured after 15 mins by Beckman liquid scintillation counter analysis. The class given is cell-free.
In assay [2] the target is T1, CDK7/Cyclin H/MNAT1. Put plainly: Inhibition of CDK7/CycH/MNAT1 (unknown origin) assessed as change in TR-FRET ratio using Cdk7/9tide as substrate and ATP by in vitro Adapta Eu kinase assay. Type of assay: protein-complex assay. The essentials:
(§1)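 Adapta Eu kinase assay run at ThermoFisher on CDK7/Cyclin H/MNAT1 with ATP at Km.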
On the technique in general: TR-FRET usually uses a lanthanide donor and a delayed reading to cut background.

For assay [3], the target named is T2, Protein cereblon/Cyclin-dependent kinase 7 (Homo sapiens) (UniProt P50613+Q96SW2). Put plainly: PROTAC activity at CDK7/CRBN in human Jurkat cells assessed as degradation of CDK7 at 1 uM measured after 16 hrs incubation by immunoblot analysis. The class given is cell-based. An outline of the steps: (§2)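 Jurkat cells exposed to CRBN-recruiting bivalent compounds at 0.1 or 1 μM for 16 h. Lysed in RIPA with protease/phosphatase inhibitors, BCA-normalized, run on 4–20% SDS-PAGE and blotted to nitrocellulose. Probed with anti-CDK7 (1:1000) and β-actin (1:5000) overnight at 4 °C, IRDye secondaries, near-infrared imaging.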
T2 sequence (P50613 whole entry, looked up): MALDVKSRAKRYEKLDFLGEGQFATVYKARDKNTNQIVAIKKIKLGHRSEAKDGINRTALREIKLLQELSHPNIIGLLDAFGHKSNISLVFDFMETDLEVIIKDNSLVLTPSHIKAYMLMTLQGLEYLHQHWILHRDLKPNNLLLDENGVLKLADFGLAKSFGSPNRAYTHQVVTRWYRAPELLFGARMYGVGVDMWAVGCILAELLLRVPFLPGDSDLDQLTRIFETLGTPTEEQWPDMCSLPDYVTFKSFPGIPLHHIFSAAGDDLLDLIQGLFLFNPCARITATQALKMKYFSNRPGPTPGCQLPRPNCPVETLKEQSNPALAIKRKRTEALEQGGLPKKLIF
T2 sequence (Q96SW2 whole entry, looked up): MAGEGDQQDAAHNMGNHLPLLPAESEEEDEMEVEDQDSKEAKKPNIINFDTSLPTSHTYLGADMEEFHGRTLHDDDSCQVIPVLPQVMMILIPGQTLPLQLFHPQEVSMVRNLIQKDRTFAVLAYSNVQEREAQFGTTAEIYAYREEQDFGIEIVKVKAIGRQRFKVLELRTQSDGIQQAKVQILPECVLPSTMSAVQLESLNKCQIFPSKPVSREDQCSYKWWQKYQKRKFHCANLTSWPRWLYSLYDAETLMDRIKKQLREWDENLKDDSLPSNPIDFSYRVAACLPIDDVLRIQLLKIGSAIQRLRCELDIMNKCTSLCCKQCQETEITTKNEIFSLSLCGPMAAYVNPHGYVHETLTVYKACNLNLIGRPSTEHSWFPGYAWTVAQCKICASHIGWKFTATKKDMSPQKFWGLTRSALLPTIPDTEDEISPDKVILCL
On the technique in general: In western blotting, separated proteins are transferred to a membrane and probed.

In assay [4] the target is T2, Protein cereblon/Cyclin-dependent kinase 7 (Homo sapiens). The assay is described as follows: PROTAC activity at CDK7/CRBN in human Jurkat cells assessed as degradation of CDK7 at 0.1 uM measured after 16 hrs incubation by immunoblot analysis. The class given is cell-based. An outline of the steps:
as §2

For assay [5], the target named is T3, von Hippel-Lindau disease tumor suppressor/Cyclin-dependent kinase 7 (Homo sapiens) (UniProt P50613+P40337). Put plainly: PROTAC activity at CDK7/VHL in human Jurkat cells assessed as degradation of CDK7 at 1 uM measured after 16 hrs incubation by immunoblot analysis relative to control. The class given is cell-based. An outline of the steps:
(§3)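 Jurkat cells given VHL-recruiting compounds at 0.1 or 1 μM for 16 h. RIPA lysis, BCA normalization, 4–20% SDS-PAGE, nitrocellulose transfer. CDK7 (1:1000) and β-actin probed overnight at 4 °C, IRDye secondaries, Odyssey detection. Quantified against control, mean ± SEM from three independent biological replicates.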

The target of assay [6] is T3, von Hippel-Lindau disease tumor suppressor/Cyclin-dependent kinase 7 (Homo sapiens). Put plainly: PROTAC activity at CDK7/VHL in human Jurkat cells assessed as degradation of CDK7 at 0.1 uM measured after 16 hrs incubation by immunoblot analysis relative to control. Type of assay: cell-based. The essentials: as §3
The test system of assay [7] is OVCAR-3. The assay is described as follows: Antiproliferative activity against human OVCAR-3 cells assessed as cell viability measured after 72 hrs by CellTiter-Glo assay. Type of assay: functional, cell-based. The conditions noted are these: OVCAR-3, 72 h. An outline of the steps: (§4)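 Cells grown in RPMI 1640 with 10% heat-inactivated FBS and penicillin/streptomycin at 37 °C, 5% CO2, mycoplasma-negative. Seeded at 10^4/ml. Compounds dispensed digitally from 10 mM or 1 mM DMSO stocks, DMSO equalized, triplicate wells. After 72 h, CellTiter-Glo added for 10–15 min at room temperature and luminescence read.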
Background: In ATP-based viability assays light output follows the ATP content of the culture.

The test system of assay [8] is A549. Put plainly: Antiproliferative activity against human A549 cells assessed as cell viability measured after 72 hrs by CellTiter-Glo assay. The class given is functional, cell-based. The conditions noted are these: A549, 72 h. The essentials:
as §4

Assay [9] concerns the target T1, CDK7/Cyclin H/MNAT1. The assay is described as follows: Inhibition of CDK7/CycH/MAT1 (unknown origin). Set-up: species or system Sf9. The essentials: as §1
The subject of assay [10] is MOLT-4. The assay is described as follows: Antiproliferative activity against human MOLT-4 cells assessed as cell viability measured after 72 hrs by CellTiter-Glo assay. The class given is functional, cell-based. The conditions noted are these: MOLT-4, 72 h. An outline of the steps:
as §4

The test system of assay [11] is SU-DHL-5. The assay is described as follows: Antiproliferative activity against human SU-DHL-5 cells assessed as cell viability measured after 72 hrs by CellTiter-Glo assay. The conditions noted are these: SU-DHL-5, 72 h. Type of assay: functional, cell-based. The essentials:
as §4

For assay [12], the system named is Jurkat. The assay is described as follows: Antiproliferative activity against human Jurkat cells assessed as cell viability measured after 72 hrs by CellTiter-Glo assay. The class given is functional, cell-based. An outline of the steps:
as §4

T1 sequence (P51946 whole entry): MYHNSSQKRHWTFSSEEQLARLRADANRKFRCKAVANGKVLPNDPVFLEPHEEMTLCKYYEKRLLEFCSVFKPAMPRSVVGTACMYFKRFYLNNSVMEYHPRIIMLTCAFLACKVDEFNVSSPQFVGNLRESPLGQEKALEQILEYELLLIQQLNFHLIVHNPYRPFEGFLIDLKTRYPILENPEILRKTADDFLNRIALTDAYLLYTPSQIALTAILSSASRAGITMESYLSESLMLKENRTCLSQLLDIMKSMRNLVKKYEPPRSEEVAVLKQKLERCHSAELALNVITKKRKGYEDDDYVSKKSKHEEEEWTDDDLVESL
T1 sequence (P50613 whole entry): as the sequence (P50613 whole entry, looked up) above
T1 sequence (P51948 whole entry, further chain): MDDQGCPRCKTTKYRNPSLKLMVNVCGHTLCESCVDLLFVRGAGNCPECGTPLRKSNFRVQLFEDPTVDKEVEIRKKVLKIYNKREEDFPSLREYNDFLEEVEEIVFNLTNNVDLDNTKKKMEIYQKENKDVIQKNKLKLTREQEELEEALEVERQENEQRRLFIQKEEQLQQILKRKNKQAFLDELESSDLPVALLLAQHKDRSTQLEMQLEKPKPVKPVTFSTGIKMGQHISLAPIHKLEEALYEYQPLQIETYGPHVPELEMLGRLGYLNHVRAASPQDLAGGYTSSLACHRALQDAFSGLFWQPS
T3 sequence (P40337 whole entry, looked up): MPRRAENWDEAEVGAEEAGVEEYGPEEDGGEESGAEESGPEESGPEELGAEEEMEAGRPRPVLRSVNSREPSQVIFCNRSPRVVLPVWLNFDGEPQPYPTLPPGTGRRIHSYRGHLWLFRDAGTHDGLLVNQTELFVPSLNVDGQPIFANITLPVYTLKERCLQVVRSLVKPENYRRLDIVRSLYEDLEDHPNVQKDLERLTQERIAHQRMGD
T3 sequence (P50613 whole entry, looked up): as the sequence (P50613 whole entry, looked up) above

In the case of `C=CC(=O)Nc1ccc(C(=O)Nc2n[nH]c3c2CN(C(=O)N[C@@H](CN(C)C)c2ccccc2)C3(C)C)cc1`, the Ki in [1] came to 2.2 nM.

Turning to `CN(C)C[C@@H](NC(=O)N1Cc2c(NC(=O)c3ccc(C(=O)NCCOCCOCCNc4cccc5c4C(=O)N(C4CCC(=O)NC4=O)C5=O)cc3)n[nH]c2C1(C)C)c1ccccc1` (some centres not stated), the IC50 in assay [2] worked out at 6.4 nM. Moreover, the result in assay [3] and in assay [4] was inactive.

Consider `CN(C)C[C@@H](NC(=O)N1Cc2c(NC(=O)c3ccc(C(=O)NCCOCCOCCOCCNc4cccc5c4C(=O)N(C4CCC(=O)NC4=O)C5=O)cc3)n[nH]c2C1(C)C)c1ccccc1` (some centres not stated), for which the concentration for half-maximal inhibition (IC50) in [2] was 17.7 nM. Also, the result in assay [3] and in assay [4] was inactive.

For `Cc1ncsc1-c1ccc([C@H](C)NC(=O)[C@@H]2C[C@@H](O)CN2C(=O)[C@@H](NC(=O)CCCNC(=O)c2ccc(C(=O)Nc3n[nH]c4c3CN(C(=O)N[C@H](CN(C)C)c3ccccc3)C4(C)C)cc2)C(C)(C)C)cc1`, in assay [2], the IC50 worked out at 5.6 nM. The outcome in assay [5] and in assay [6] was Active.

Turning to `Cc1ncsc1-c1ccc(CNC(=O)C2[C@@H](O)CCN2C(=O)C(NC(=O)C2(F)CC2)C(C)(C)C)c(OCCOCCOCCNC(=O)c2ccc(C(=O)Nc3n[nH]c4c3CN(C(=O)N[C@H](CN(C)C)c3ccccc3)C4(C)C)cc2)c1` (some centres not stated), the IC50 in assay [2] worked out at 13.4 nM. For the same compound, the outcome in assay [5] and in assay [6] was Active.

Regarding `Cc1ncsc1-c1ccc([C@H](C)NC(=O)[C@@H]2C[C@@H](O)CN2C(=O)[C@@H](NC(=O)CCCCOc2ccc(C(=O)Nc3n[nH]c4c3CN(C(=O)N[C@H](CN(C)C)c3ccccc3)C4(C)C)cc2)C(C)(C)C)cc1`, the IC50 in [2] came out at 12.6 nM. Further, the result in [5] and in [6] was Active.

For `CN(C)C[C@@H](NC(=O)N1Cc2c(NC(=O)c3ccc(C(=O)NCCNc4cccc5c4C(=O)N(C4CCC(=O)NC4=O)C5=O)cc3)n[nH]c2C1(C)C)c1ccccc1` (some centres not stated), the IC50 in [2] turned out to be 6.7 nM. For the same compound, the outcome in [3] and in assay [4] was inactive.

Regarding `Cc1ncsc1-c1ccc([C@H](C)NC(=O)[C@@H]2C[C@@H](O)CN2C(=O)[C@@H](NC(=O)CCNC(=O)c2ccc(C(=O)Nc3n[nH]c4c3CN(C(=O)N[C@H](CN(C)C)c3ccccc3)C4(C)C)cc2)C(C)(C)C)cc1`, in assay [2], the IC50 amounted to 8.7 nM. In addition, the outcome in [5] and in assay [6] was Active.

For the compound `CN(C)C[C@@H](NC(=O)N1Cc2c(NC(=O)c3ccc(C(=O)NCCOCCNc4cccc5c4C(=O)N(C4CCC(=O)NC4=O)C5=O)cc3)n[nH]c2C1(C)C)c1ccccc1` (some centres not stated), in [2], the half-maximal inhibitory concentration (IC50) stood at 11.3 nM. Also, the outcome in [3] and in assay [4] was inactive.

As to `CCC(=O)Nc1ccc(C(=O)Nc2n[nH]c3c2CN(C(=O)N[C@@H](CN(C)C)c2ccccc2)C3(C)C)cc1`, the IC50 stood at 896 nM in [7]; 1630 nM in [8]; 6.8 nM in assay [9]; 598 nM in assay [10]; 176 nM in assay [11]; 1190 nM in assay [12].

For `Cc1ncsc1-c1ccc([C@H](C)NC(=O)[C@@H]2C[C@@H](O)CN2C(=O)[C@@H](NC(=O)CCCCCc2ccc(C(=O)Nc3n[nH]c4c3CN(C(=O)N[C@H](CN(C)C)c3ccccc3)C4(C)C)cc2)C(C)(C)C)cc1`, the result in [5] and in assay [6] was Active.

As to `Cc1ncsc1-c1ccc([C@H](C)NC(=O)[C@@H]2C[C@@H](O)CN2C(=O)[C@@H](NC(=O)CCOCCNC(=O)c2ccc(C(=O)Nc3n[nH]c4c3CN(C(=O)N[C@H](CN(C)C)c3ccccc3)C4(C)C)cc2)C(C)(C)C)cc1`, the IC50 in [2] came out at 11.1 nM. Also, the result in assay [5] and in [6] was Active.

In the case of `CC(=O)N[C@H](C(=O)N1C[C@H](O)C[C@H]1C(=O)N[C@@H](C)c1ccc(-c2scnc2C(=O)NCCCCCNC(=O)c2ccc(C(=O)Nc3n[nH]c4c3CN(C(=O)N[C@H](CN(C)C)c3ccccc3)C4(C)C)cc2)cc1)C(C)(C)C`, the IC50 in [2] turned out to be 8.6 nM. Further, the result in [5] and in [6] was Active.

As to `CN(C)C[C@@H](NC(=O)N1Cc2c(NC(=O)c3ccc(C(=O)NCCCCC#Cc4cccc5c4C(=O)N(C4CCC(=O)NC4=O)C5=O)cc3)n[nH]c2C1(C)C)c1ccccc1` (some centres not stated), the IC50 in [2] is 13.3 nM. The result in [3] and in assay [4] was inactive.

Take `Cc1ncsc1-c1ccc([C@H](C)NC(=O)[C@@H]2C[C@@H](O)CN2C(=O)[C@@H](NC(=O)CCCCCNC(=O)c2ccc(C(=O)Nc3n[nH]c4c3CN(C(=O)N[C@H](CN(C)C)c3ccccc3)C4(C)C)cc2)C(C)(C)C)cc1`: the 50% inhibitory concentration (IC50) in assay [2] was determined as 8.1 nM. Also, the outcome in assay [5] and in [6] was Active.

Regarding `CN(C)C[C@@H](NC(=O)N1Cc2c(NC(=O)c3ccc(C(=O)NCCCCCOc4cccc5c4C(=O)N(C4CCC(=O)NC4=O)C5=O)cc3)n[nH]c2C1(C)C)c1ccccc1` (some centres not stated), in assay [2], the IC50 was determined as 9.2 nM. The result in [3] and in assay [4] was inactive.

Consider `CN(C)C[C@@H](NC(=O)N1Cc2c(NC(=O)c3ccc(C(=O)NCCCCCCNc4cccc5c4C(=O)N(C4CCC(=O)NC4=O)C5=O)cc3)n[nH]c2C1(C)C)c1ccccc1` (some centres not stated), for which the half-inhibitory concentration (IC50) in assay [2] turned out to be 9.4 nM. Besides, the outcome in assay [3] and in assay [4] was inactive.

As to `Cc1ncsc1-c1ccc([C@H](C)NC(=O)[C@@H]2C[C@@H](O)CN2C(=O)[C@@H](NC(=O)CCOCCOCCNC(=O)c2ccc(C(=O)Nc3n[nH]c4c3CN(C(=O)N[C@H](CN(C)C)c3ccccc3)C4)cc2)C(C)(C)C)cc1`, in assay [2], the 50% inhibitory concentration (IC50) was determined as 7.6 nM. The result in assay [5] and in assay [6] was Active.

As for `CN(C)C[C@@H](NC(=O)N1Cc2c(NC(=O)c3ccc(C(=O)NCCCCCCCCOc4cccc5c4C(=O)N(C4CCC(=O)NC4=O)C5=O)cc3)n[nH]c2C1(C)C)c1ccccc1` (some centres not stated), in assay [2], the IC50 stood at 34.4 nM. For the same compound, the outcome in assay [3] and in [4] was inactive.
